Data: ChEMBL document CHEMBL4007452, “Discovery of an Orally Selective Inhibitor of Signal Transducer and Activator of Transcription 3 Using Advanced Multiple Ligand Simultaneous Docking” (J Med Chem, 2017)
The source made the active and inactive calls. No cut-off for these calls is given here.

How the values were obtained:
[1] = Antiproliferative activity against human UW426 cells after 24 hrs by MTT assay; assay type: functional, cell-based; settings: UW426, 24 h
Method in brief: (§1)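 Cells were seeded at 3000 per well and incubated 24 h at 37 °C. Compounds were added in triplicate with 10% FBS: 0.1-10 or 0.1-20 µM for cancer lines, 3.125-400 µM for MCF-10A. Viability was read by MTT absorbance at 595 nm, with IC50 fitted from the curves. DMSO stocks were 20 mM.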

[2] = system: MDA-MB-231; experiment: Induction of SHP-1 expression in human MDA-MB-231 cells at 2.5 to 10 uM after 12 hrs by immunoblot analysis; assay type: functional, cell-based
Method in brief: (§2)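 MDA-MB-231 cells at 60–80% confluence were treated 12 h with 10% FBS at 2.5-10 µM or 2.5-5 µM, against a DMSO control. Whole-cell lysates were immunoblotted, with bands quantified as percent of control.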

[3] = AUC (0 to infinity) in Sprague-Dawley rat plasma at 1 mg/kg, iv measured after 24 hrs by UPLC analysis; assay type: ADME, organism-based; set-up: dose 1 mg/kg, time infinity, route intravenous
Method in brief: (§3)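 Rat plasma sampled from 2 min to 24 h after a single i.v. (1 mg/kg) or p.o. (10 mg/kg) dose. Parameters were derived from the concentration-time profiles. The bioanalytical method was validated to FDA guidelines for selectivity, linearity, LLOQ, accuracy, precision, recovery, matrix effect and stability.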

[4] = biological target: Epidermal growth factor receptor (Homo sapiens) (UniProt P00533); experiment: Inhibition of EGFR in human UW426 cells assessed as reduction in p-ERK1/2 (T202/Y204) level at 1 to 2.5 uM after 24 hrs by immunoblot analysis; assay type: cell-based
Chain of Epidermal growth factor receptor (Homo sapiens) (P00533 whole entry): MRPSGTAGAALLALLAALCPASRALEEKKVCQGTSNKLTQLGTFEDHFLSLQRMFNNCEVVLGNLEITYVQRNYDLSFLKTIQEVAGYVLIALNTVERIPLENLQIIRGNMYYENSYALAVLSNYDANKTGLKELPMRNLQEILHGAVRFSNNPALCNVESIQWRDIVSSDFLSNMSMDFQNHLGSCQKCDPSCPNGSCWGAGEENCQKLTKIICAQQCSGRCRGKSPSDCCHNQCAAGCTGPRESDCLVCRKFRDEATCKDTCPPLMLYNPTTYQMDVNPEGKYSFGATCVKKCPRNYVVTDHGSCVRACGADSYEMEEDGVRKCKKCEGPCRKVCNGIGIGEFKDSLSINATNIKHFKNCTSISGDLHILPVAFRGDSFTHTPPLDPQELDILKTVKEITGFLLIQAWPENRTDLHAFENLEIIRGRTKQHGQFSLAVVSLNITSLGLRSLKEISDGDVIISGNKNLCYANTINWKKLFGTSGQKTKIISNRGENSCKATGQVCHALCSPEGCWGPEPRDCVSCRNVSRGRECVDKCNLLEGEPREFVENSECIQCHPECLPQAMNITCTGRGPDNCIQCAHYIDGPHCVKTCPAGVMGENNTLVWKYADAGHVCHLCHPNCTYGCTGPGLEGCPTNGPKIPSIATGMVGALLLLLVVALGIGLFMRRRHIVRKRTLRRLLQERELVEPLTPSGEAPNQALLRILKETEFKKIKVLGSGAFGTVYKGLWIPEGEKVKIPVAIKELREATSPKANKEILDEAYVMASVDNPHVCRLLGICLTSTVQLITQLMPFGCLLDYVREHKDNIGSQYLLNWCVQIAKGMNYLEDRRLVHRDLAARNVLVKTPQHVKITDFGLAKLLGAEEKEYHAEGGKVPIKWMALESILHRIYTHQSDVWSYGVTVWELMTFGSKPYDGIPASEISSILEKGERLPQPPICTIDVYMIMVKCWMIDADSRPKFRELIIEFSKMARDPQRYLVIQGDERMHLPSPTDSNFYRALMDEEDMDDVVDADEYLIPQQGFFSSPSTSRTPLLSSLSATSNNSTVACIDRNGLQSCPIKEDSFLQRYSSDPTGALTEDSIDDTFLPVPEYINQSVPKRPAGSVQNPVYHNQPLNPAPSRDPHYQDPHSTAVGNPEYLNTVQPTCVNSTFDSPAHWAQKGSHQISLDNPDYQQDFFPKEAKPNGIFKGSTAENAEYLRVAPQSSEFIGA
Method in brief: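 UW426 cells at 60–80% confluence were treated 24 h at 1-2.5 µM with 10% FBS, against a DMSO control, then immunoblotted.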

[5] = system: MCF-10A; experiment: Antiproliferative activity against human MCF10A cells after 24 hrs by MTT assay; assay type: cell-based; method in brief: as §1
[6] = system: Mus musculus; experiment: Toxicity in BALB/c nude mouse xenografted with human MDA-MB-231 cells assessed as lung damage at 2.5 to 10 mg/kg, po qd administered for 32 days by H&E staining based light microscopy; assay type: organism-based; settings: in vivo, 768 h
Method in brief: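 6-week-old female athymic SPF BALB/c nude mice received 5 x 10^6 MDA-MB-231 cells s.c. in the flank. Oral treatment began once tumors reached about 100 mm3, with 8 mice per group and a saline vehicle control. […] Treatment lasted 32 days. Heart, liver, spleen, lung and kidney were fixed 48 h in 10% neutral-buffered formaldehyde, paraffin-embedded, cut at 5 µm, H&E-stained and examined by light microscopy.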

[7] = Selectivity ratio of IC50 for human MCF-10A cells to IC50 for human MDA-MB-231 cells
Method in brief: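 MTT viability assay. MCF-10A was grown in RPMI-1640 and MDA-MB-231 in DMEM, each with 10% FBS. Cells were seeded at 3000 per well and left 24 h at 37 °C. Compound was then added in triplicate with 10% FBS, at 0.1-10 µM for the cancer cells and 3.125-400 µM for MCF-10A. Absorbance was read at 595 nm. The ratio is IC50 for MCF-10A over IC50 for MDA-MB-231.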

[8] = system: MDA-MB-231; experiment: Induction of apoptosis in human MDA-MB-231 cells assessed as increase in cleaved caspase level at 2.5 to 5 uM after 12 hrs by immunoblot analysis; assay type: functional, cell-based; method in brief: as §2
[9] = Terminal half life in Sprague-Dawley rat plasma at 1 mg/kg, iv measured after 24 hrs by UPLC analysis; assay type: ADME, organism-based; settings: read-out: beta t1/2 (converted)
Method in brief: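 Rats dosed i.v. or p.o. Plasma concentrations followed from 2 min to 24 h after dosing. The bioanalytical method was validated to FDA guidelines for selectivity, linearity, LLOQ, accuracy, precision, recovery, matrix effect and stability.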

[10] = system: MDA-MB-231; experiment: Effect on total STAT3 level in human MDA-MB-231 cells at 2.5 to 5 uM after 12 hrs by immunoblot analysis; assay type: ADME, cell-based; settings: mda-mb-231, 12 h; method in brief: as §2
[11] = biological target: T1, Signal transducer and activator of transcription 5A (Homo sapiens) (UniProt P42229); experiment: Inhibition of STAT5 dimerization in human MDA-MB-231 cells assessed as inhibition of STAT5-STAT5 DNA binding activity at 5 uM after 24 hrs by EMSA; assay type: cell-based
T1 sequence (whole entry): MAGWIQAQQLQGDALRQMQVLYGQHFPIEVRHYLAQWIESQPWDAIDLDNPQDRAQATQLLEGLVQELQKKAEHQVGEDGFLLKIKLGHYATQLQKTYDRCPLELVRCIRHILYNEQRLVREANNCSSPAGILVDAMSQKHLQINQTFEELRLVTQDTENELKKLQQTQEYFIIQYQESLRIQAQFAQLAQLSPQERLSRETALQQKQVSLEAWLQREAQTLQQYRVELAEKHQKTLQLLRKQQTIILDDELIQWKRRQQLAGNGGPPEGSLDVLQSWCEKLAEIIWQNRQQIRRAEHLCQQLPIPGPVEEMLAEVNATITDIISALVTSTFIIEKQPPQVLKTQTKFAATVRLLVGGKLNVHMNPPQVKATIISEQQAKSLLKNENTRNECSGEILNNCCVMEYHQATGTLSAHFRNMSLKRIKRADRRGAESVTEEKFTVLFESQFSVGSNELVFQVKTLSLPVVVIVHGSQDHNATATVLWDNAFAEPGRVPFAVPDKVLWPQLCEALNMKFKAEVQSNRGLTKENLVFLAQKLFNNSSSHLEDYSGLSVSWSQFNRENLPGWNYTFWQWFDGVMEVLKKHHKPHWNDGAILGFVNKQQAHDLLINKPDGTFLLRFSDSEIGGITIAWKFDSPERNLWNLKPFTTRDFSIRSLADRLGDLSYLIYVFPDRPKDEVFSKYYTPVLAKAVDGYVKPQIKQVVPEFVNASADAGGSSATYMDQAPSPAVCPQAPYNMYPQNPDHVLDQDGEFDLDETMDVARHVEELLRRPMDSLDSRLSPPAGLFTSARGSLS
Method in brief: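 MDA-MB-231 cells were treated at 5 µM for 0-24 h before nuclear extract preparation. Extracts were incubated with biotin-labeled probe for 30 min at room temperature, then analysed by EMSA.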

[12] = Clearance in Sprague-Dawley rat plasma at 1 mg/kg, iv measured after 24 hrs by UPLC analysis; assay type: ADME, organism-based
Method in brief: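 Parameters were derived from the concentration-time profiles. The bioanalytical method was validated to FDA guidelines for selectivity, linearity, LLOQ, accuracy, precision, recovery, matrix effect and stability.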

[13] = MRT (0 to t) in Sprague-Dawley rat plasma at 1 mg/kg, iv measured after 24 hrs by UPLC analysis; assay type: ADME, organism-based; method in brief: as §3

NS(=O)(=O)c1cccc2c1C(=O)C=C(Nc1ccccc1N1CCNCC1)C2=O
IC50 [1]: 1.2 µM | Activity [2]: Active | AUC(0-inf) [3]: 199 ng·h/mL | inhibition [4]: inactive | IC50 [5]: 129 µM | Activity [6]: Non-Toxic | Ratio IC50 [7]: 184 | Activity [8]: Active | half-life [9]: 42.6 min | Activity [10]: Non-Toxic | inhibition [11]: inactive | clearance [12]: 87.7 mL/min/kg | MRT last at 24 h [13]: 33 min
